TRPC4 act: opens the mouse TRPC4 cation channel; Q9QUQ5; B-score at 10 µM; 310,000 compounds, 0.49% hits; HEK293 TRPC4beta/mu-opioid, Fluo4 calcium fluorescence; stronger effect = higher value; AID 2237;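 active means B-score above 5 SD of library B-scores, and initial fluorescence ratio not above library mean plus 5 SD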;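 further: positive B-score marks a calcium rise read as TRPC4 activation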
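Assay system: HEK293 cells stably co-expressing mouse TRPC4beta and mu-opioid receptor / Timing: Fluo4 dye loading 45 min at room temperature, 110 s recording / Signal: Fluo4 calcium-sensitive dye fluorescence, kinetic, 1 Hz baseline / Read-out: integrated baseline-normalised fluorescence ratio, converted to per-well B score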
TRPC4 potent: TRPC4 (mouse) allosteric potentiation; Q9QUQ5; HEK293 TRPC4beta/mu-opioid, DAMGO EC20, Fluo-4 Ca2+ flux; stronger effect = higher value; B-score at 10 µM; 310,000 compounds, 0.42% hits;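 active means B-score of calcium response area above 5 SD of library B-scores, with initial fluorescence ratio within 5 SD of library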;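 further: B-score of integrated fluorescence ratio over time as area under calcium response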
Kir21 block: Kir2.1 (mouse) channel inhibition; B-score at 10 µM; P35561; HEK293-Kir2.1, FluxOR thallium flux fluorescence; stronger effect = lower value; 310,000 compounds, 0.85% hits;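 active means fluorescence ratio B-score at or below minus 3 SD of library scores, with starting-brightness B-score within 2 SD, cut at about -4.2 in these data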;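 further: channel flux triggered by added potassium and thallium sulfate stimulus; B-score of peak minus minimum fluorescence over baseline after thallium stimulus; more negative B-score means stronger Kir2.1 block with less thallium influx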
Target sequence (P35561 whole entry, looked up): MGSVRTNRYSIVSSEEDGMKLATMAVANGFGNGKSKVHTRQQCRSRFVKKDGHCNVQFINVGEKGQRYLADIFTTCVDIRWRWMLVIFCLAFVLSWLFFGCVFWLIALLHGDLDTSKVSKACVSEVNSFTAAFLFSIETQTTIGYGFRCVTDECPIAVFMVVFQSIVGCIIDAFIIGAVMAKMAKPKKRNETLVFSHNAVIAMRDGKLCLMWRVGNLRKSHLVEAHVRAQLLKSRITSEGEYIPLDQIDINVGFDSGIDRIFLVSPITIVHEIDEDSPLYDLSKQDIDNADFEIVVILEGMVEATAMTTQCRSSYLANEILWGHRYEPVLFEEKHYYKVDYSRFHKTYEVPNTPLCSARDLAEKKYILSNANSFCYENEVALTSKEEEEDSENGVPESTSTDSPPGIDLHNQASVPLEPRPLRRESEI
TRPC6 inhibitor: blocks the mouse TRPC6 cation channel; 310,000 compounds, 1.1% hits; HEK293-TRPC6, membrane potential dye, ACh-evoked depolarization; stronger effect = lower value; AID 2553; B-score at 10 µM;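 active means B-score under library mean minus 3 SD, initial fluorescence not abnormally high, positive integrated signal ratio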;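 further: B-score derived from integrated fluorescence ratio over the kinetic read; more negative B-score means stronger inhibition of depolarization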
TRPC6 act: activators of mouse TRPC6 channel; HEK293-TRPC6 membrane potential dye fluorescence; stronger effect = higher value; B-score at 10 µM; 310,000 compounds, 0.13% hits; AID 2550;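 active means B-score of the integrated fluorescence ratio above library mean plus 3 SD, and starting fluorescence ratio within library mean plus 5 SD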;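 further: higher score means more depolarization so channel activation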
TRPC4 inh: TRPC4 (mouse) channel inhibition | AID 2247 | B-score at 10 µM | 300,000 compounds, 0.39% hits | HEK293 TRPC4beta/mu-opioid, DAMGO-evoked Fluo4 calcium flux; stronger effect = lower value;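 active means B-score over 3 SD under the library average, no early fluorescence shift, positive overall ratio signal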
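Assay system: HEK293 cells with stable TRPC4beta plus mu-opioid receptor expression. Dosing: single dose. Measured by: Fluo4 Ca2+ flux fluorescence. Also added: DAMGO in two steps, submaximal then maximal. Read-out: B score from integrated Fluo4 fluorescence ratio.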
* hit, by the source's call; i = inactive. A selection: hits, their analogues and other compounds. The true share with any hit is near 3%.

SMILES | TRPC4 act | TRPC4 potent | Kir21 block | TRPC6 inhibitor | TRPC6 act | TRPC4 inh
O=S(=O)(Nc1ccc(Cl)cc1)c1ccc(N2CCOCC2)c(NC(=S)NCCN2CCOCC2)c1 | i | i | 0.29 | i | i | i
COc1ccc(C)cc1-n1nnnc1SCC1CCCCO1 (stereo not drawn) | i | i | -4.7* | i | i | i
CSCCC(NC(=O)c1ccccc1)C(=O)Nc1ccc(NC(C)=O)cc1 (stereo not drawn) | i | i | 0.93 | -5.2* | i | i
CS(=O)(=O)c1ncc(Cl)c(C(=O)Nc2ccc(OC(F)F)cc2)n1 | i | i | -5.3* | i | i | i
CN(C(=O)CSc1cc(C(=O)c2nccn2C)c2ccccc2n1)c1ccccc1 | i | i | -1.6 | i | i | i
Cc1cccc(Nc2nc(N)c([N+](=O)[O-])c(NCc3ccco3)n2)c1 | i | 10* | 0.02 | i | i | i
CC1CCc2c(sc(/N=C/N(C)C)c2C#N)C1 (stereo not drawn) | i | i | -1.1 | i | i | -6*
Cc1nn(-c2cccc(Cl)c2)c2nc(-c3ccco3)cc(C(=O)O)c12 | i | i | 1.6 | i | i | i
O=C(Nc1ccccc1)c1cn2ccccc2n1 | i | i | 1.6 | i | i | i
Oc1ccc(Cl)cc1CNn1cnnc1 | i | i | 0.02 | i | i | i
O=C(CCCCn1c(=O)c2ccccc2n(Cc2ccccc2F)c1=O)NC1CCN(Cc2ccccc2)CC1 | i | 12* | -0.74 | i | i | i
COc1cccc(NC(=O)c2ccccc2-c2ccccc2)c1 | i | i | -4.2* | i | i | i
CCOC(=O)C1=NN(C(=O)Nc2cccc(C(F)(F)F)c2)C2C(=O)N(c3cccc(C(F)(F)F)c3)C(=O)C12 (stereo not drawn) | i | i | -2.1 | i | i | i
NC(=O)C1CCN(Cc2cccc(OCc3ccccc3)c2)CC1 | i | i | -0.37 | i | i | i
S=C(NCc1ccc2c(c1)OCO2)NC1CCN(Cc2ccccc2)CC1 | i | i | -12* | i | i | i
Cc1ccsc1C(=O)N1CCN(c2ncc(C(F)(F)F)cc2Cl)CC1 | i | i | 1.4 | i | i | i
CCc1ccc(CNCc2ccc(F)cc2)cc1 | i | i | -6.9* | i | i | i
Cc1nc(N2CCN(Cc3ccccc3)CC2)nc2c1C(=O)CC(c1ccco1)C2 (stereo not drawn) | i | i | -5.3* | i | i | i
CC1CCN(CCNC(=O)C2CCCN(S(=O)(=O)c3cccc4nsnc34)C2)CC1 (stereo not drawn) | i | 12* | -0.08 | i | i | i
CC1CCCCC1NS(=O)(=O)c1ccc(S(=O)(=O)N2CCCC2)cc1 (stereo not drawn) | i | 49* | 1.7 | i | i | i
CC(C)(C)Cc1nc2ccccc2n1CCc1ccccc1 | i | i | -6.1* | i | i | -7*
CC(=O)C1=C(O)C(=O)N(Cc2ccco2)C1c1ccc2c(c1)OCO2 (stereo not drawn) | i | i | -0.28 | i | i | -7*
COC(=O)C1CN(C(=O)COc2ccc(Cl)cc2Cl)c2ccccc2O1 (stereo not drawn) | i | i | 1 | i | i | i
CC(=O)OC1C([N+]2(C)CCCCC2)C[C@H]2C3CC[C@H]4C[C@H](OC(C)=O)C([N+]5(C)CCCCC5)CC4(C)[C@H]3CCC12C (stereo partly drawn) | i | i | 1.9 | i | i | i
COc1cc(CNCc2ccccc2)cc(Cl)c1OC | i | i | -1.4 | i | i | i
SMILES | TRPC4 act | TRPC4 potent | Kir21 block | TRPC6 inhibitor | TRPC6 act | TRPC4 inh
C=CCn1c(SCCN2CCCCC2)nc2c1c(=O)[nH]c(=O)n2C | i | 40* | 0.92 | i | i | i
CSc1cccc(CN2CCC(Oc3ccc(C(=O)N4CCCCC4)cc3)CC2)c1 | i | i | -5.5* | i | i | i
O=C1CCC(=O)N1CCC(c1ccc(F)cc1)c1ccco1 (stereo not drawn) | i | i | -0.61 | i | i | i
CN1/C(=C\C=O)C(C)(C)c2ccccc21 | i | i | -0.14 | i | i | i
Cc1ccc2c(c1)c1c(n2CC(O)CN2CCCCC2C)CCCC1 (stereo not drawn) | i | i | -2.4 | i | i | i
COC(=O)Cc1ccc2sc(-c3ccccc3)nc2c1 | i | i | -0.86 | i | i | i
Cc1ccc(C(=O)c2c3ccc(C(F)(F)F)cc3[n+]([O-])n2CCCC(N)=O)cc1 | i | i | 0.43 | i | i | i
Clc1ccc(OCCCNCc2ccccc2)c(Br)c1 | i | i | -16* | i | i | i
CCc1cccc(OCCCCNCCO)c1 | i | i | 1.3 | i | i | i
Cc1ccccc1NC(=S)NCC(c1cccnc1)N(C)C (stereo not drawn) | 136* | i | -0.2 | i | i | i
CCN(CC(=O)NCc1cccs1)C(=O)c1ccc(S(=O)(=O)Nc2ccccc2F)cc1 | i | i | -2.1 | i | i | i
COc1ccccc1C(=O)NCCC(=O)NCC(c1ccccc1)N(C)C (stereo not drawn) | i | i | 2.8 | i | i | i
CN[C@@H]1CC[C@H](c2ccc(Cl)c(Cl)c2)c2ccccc21 | i | 14* | -5.8* | i | i | i
CCCN(CCC)CCNC(=O)c1cc2c(-c3ccc(Cl)cc3)nn(C)c2s1 | 47* | i | -3 | i | i | i
O=C(NCc1ccccc1Cl)c1ccc(CSc2nc3ccncc3[nH]2)cc1 | i | i | -0.83 | i | i | i
Cc1ccc(N2CCN(C(=O)c3ccccc3F)CC2)c(C)c1 | i | i | 0.06 | i | i | -7*
Cc1cc(=O)oc2cc(OC(=O)c3ccco3)ccc12 | i | i | -12* | i | i | i
Cc1nn2c(NCCCn3ccnc3)cc(C(C)C)nc2c1-c1ccccc1 | i | i | -5* | i | i | i
COc1ccc(C(C(=O)NC2CCCCC2)N(Cc2ccco2)C(=O)c2snc(C(N)=O)c2N)cc1 (stereo not drawn) | i | i | 0.54 | i | i | i
O=C1CSC(c2ccccc2[N+](=O)[O-])N1c1ccccc1 (stereo not drawn) | i | i | -4.5* | i | i | i
COc1cccc(CN2CCCC(C(=O)c3ccc4c(c3)OCO4)C2)c1O (stereo not drawn) | i | i | -0.65 | i | i | i
CC(COc1ccccc1Cc1ccccc1)N1CCCCC1 (stereo not drawn) | 67* | i | -5.8* | i | 12* | i

Source: PubChem BioAssay (Johns Hopkins Ion Channel Center)
